Source: PubChem BioAssay (several laboratories)
A selection: hits, their analogues and other compounds. The true share with any hit is near 3%.
Granule exo inh = lytic granule exocytosis inhibition | TALL-104 LAMP-1 surface exposure, flow cytometry; cells stimulated with thapsigargin and PMA | inhibition, % at 10 µM | hit rate 0.66% among 360,000;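 active = inhibition above about 55%, limit read from the data; inconclusive = no clear call, values can overlap the other calls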
DSG3 Ab inh = human desmoglein-3 autoantibody binding inhibition; DSG3-coupled beads, scFv-anti-DSG3-GFP binding, flow cytometry; active compounds read low; binding (percent of control), % at 10 µM; hit rate 0.48% among 310,000; AID 588358;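 active = binding more than 3 SD below its plate's average and above zero; inconclusive = below that plate limit but binding exactly zero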;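 note: hits lower antibody fragment binding to DSG3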
HNF4A DNA FP = change in binding of human HNF4 alpha to DNA; P41235; HNF4a-FITC DNA binding, fluorescence polarization, 1 h; activity change, % at 10 µM; hit rate 0.3% among 360,000; AID 1224865; in the data active = activity change above about 30%, passing the limit was not always enough
Myeloid diff MLP = promotes myeloid progenitor differentiation | ER-HoxA9 myeloid progenitors, lysozyme-GFP differentiation, flow cytometry | calls only at 10 µM | hit rate 1% among 360,000 | AID 624256;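 active = normalized GFP-positive differentiation at or above the plate's own cutoff, the solvent-only control mean plus 3 SD; inconclusive = no clear call, values can overlap the other calls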;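 note: cells exposed to compound for four days before flow analysis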
SENP1 inh = blocks the human SENP1 SUMO protease catalytic domain. inhibition, % at 10 µM. hit rate 0.21% among 360,000. Q9P0U3. recombinant SENP1 catalytic domain, CyPet-SUMO1-YPet FRET cleavage;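 active = inhibition at least 30% at 10 µM, raw YFP signal under a set limit, fluorescence ratio 0.5 to 1.5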
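Compound: 10 µM single point, 0.5% DMSO; Test system: hSENP1 catalytic domain, recombinant; Timing: 50 min reaction at room temperature; Technique: FRET, CFP and YFP emission; Control set: no-enzyme wells low, DMSO-plus-enzyme wells high control.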
H9c2 protect = myocardial damage modulation in H9c2 cells; H9c2 cardiomyocytes, H2O2 injury protection, ATPLite, 2 h; protection from H2O2 cell death, % at 20 µM; hit rate 0.63% among 360,000; AID 588492;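 active = compounds giving at least 50% protection of heart cells from peroxide-induced death in the single-dose screen, raw or plate-pattern-corrected value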
Large screens that a line does not name were inactive; ! = a repeat was not active.

COc1cc(NC(=O)[C@H]2O[C@@H](n3cnc4c(N)ncnc43)[C@H](O)[C@@H]2O)cc(OC)c1OC	none (no result: DSG3 Ab inh)
CN1CCc2nc(NC(=O)COc3ccc4ccccc4c3)sc2C1	Myeloid diff MLP inconclusive
COc1cccc(OC)c1OCC(=O)Nc1ccc(S(=O)(=O)N2CCCC2)cc1	none
CCOc1cccc2sc(N(CCCN(C)C)C(=O)c3ccc(S(=O)(=O)N4CCc5ccccc5C4)cc3)nc12	Myeloid diff MLP inconclusive
Nc1ccc(-n2cnc3cc([N+](=O)[O-])ccc32)cc1	Myeloid diff MLP active
O=C(OCn1ncc(Br)c(Br)c1=O)c1ccccc1Cl	Granule exo inh 97.5, Myeloid diff MLP inconclusive
CC(=O)c1c(C)[nH]c(C(=O)OCC(=O)NCc2ccc3c(c2)OCO3)c1C	Myeloid diff MLP active
COc1ccc(/C=N/Nc2nc(-c3cccnc3)nc3ccccc23)cc1OC	none
CCOc1ccc(CNc2ccc(S(N)(=O)=O)cc2)cc1	none
CCOC(=O)c1c(C)[nH]c(C)c1S(=O)(=O)NCCc1sccc1C	Myeloid diff MLP active
COc1ccc(S(=O)(=O)NCC(=O)NCc2cc(=O)n(C)c(=O)n2C)cc1C	Myeloid diff MLP active (no result: DSG3 Ab inh)
CC(=O)C1=C(C)OC(N)=C(C#N)C1c1cc2cccc(C)c2nc1Cl (centres undefined)	none
CCOc1ccc2c(c1)C(NC(C)=O)C(=O)N2CCN1CCOCC1 (centres undefined)	DSG3 Ab inh 81
CCCCCCCC[n+]1cccc2c3ccccc3ccc21	Myeloid diff MLP inconclusive
CCOC(=O)C1=C(C)NC2=C(C(=O)c3ccccc32)C1c1ccc([N+](=O)[O-])o1 (centres undefined)	H9c2 protect 61
CC(C)c1cc(Cn2c3ccccc3c(=O)n2C(C)Cn2cc(C3=CCCCC3)nn2)on1 (centres undefined)	none (no result: DSG3 Ab inh, H9c2 protect)
CC(=O)c1ccc(N2CCN(C(=O)Cc3cccs3)CC2)cc1	HNF4A DNA FP 88
O=C1c2ccccc2S(=O)(=O)N1CC(O)Cn1ccc2ccccc21 (centres undefined)	Myeloid diff MLP active
CCOCc1c(C(=O)Nc2ccc(OC)nc2)oc2ccccc12	none
COC(=O)c1cn(NC(=O)c2ccc(OC)c([N+](=O)[O-])c2)c(=O)c2ccccc12	none
Cc1ncc([N+](=O)[O-])n1CC(=O)N/N=C/c1ccc(F)cc1	Myeloid diff MLP active
Cc1cc(Nc2c(C)n(C)n(-c3ccccc3)c2=O)n2c(nc3ccccc32)c1C#N	none
COC(=O)c1ccc(-c2sc3nc(N4CCOCC4)c4c(c3c2N)CC(C)(C)OC4)o1	DSG3 Ab inh 38.1
COCc1c(C(=O)Nc2ccc3nc(N4CCOCC4)sc3c2)oc2ccccc12	H9c2 protect 64
O=C(c1cccn(Cc2ccc(Cl)c(Cl)c2)c1=O)N1CCOCC1	HNF4A DNA FP 70
NC(=O)c1cccc2c1C(=O)N(C1CCCCC1)C2	H9c2 protect 78
COC(=O)c1ccc(NCc2cc(O)ccc2O)cc1O	none
C/C(=N\Nc1ccc([N+](=O)[O-])cc1)c1cccc(N)c1	none
CCn1c(O)c(/C=N/N=C2CCCC2)c2ccc(C3=NNC(=O)CC3)cc21	H9c2 protect 57
COc1ccc(C(CNC(=O)CCNS(=O)(=O)c2ccccc2C(F)(F)F)N2CCOCC2)cc1 (centres undefined)	none
O=C(NCCS(=O)(=O)N1CCN(c2ccccc2)CC1)c1cccs1	none
Cc1ccc(C(=O)N/C(=C/c2ccc(N(C)C)cc2)C(=O)NCC2CCCO2)cc1 (centres undefined)	DSG3 Ab inh 35.2
COc1ccc(N2C(=O)C3CCCN3C2c2ccccc2OC)cc1 (centres undefined)	none
COc1ccc(/C=N/NC(=O)c2ccc(CSc3nc(C)cc(C)n3)cc2)c(OC)c1OC	Myeloid diff MLP active
CC(=O)C(C(C)=O)c1c(Cl)c(O)c(O)c2c(C(=O)c3ccccc3)coc12	Granule exo inh 91
COc1ccc(NC(=O)CN(C)C(=O)CN2C(=O)NC3(CCCC3)C2=O)cc1	none (no result: Myeloid diff MLP)
Cc1oc(-c2ccc(Cl)cc2)cc1C(=O)NC1CCN(Cc2ccccc2)CC1	Granule exo inh 80.1
Nc1nc(C(c2ccccc2)c2ccccc2)cs1	Myeloid diff MLP active (no result: DSG3 Ab inh)
Cc1ccc(NS(=O)(=O)c2ccc3c(c2)NC(=O)CCS3)c(Br)c1	none (no result: DSG3 Ab inh)
O=C(CN(Cc1ccc(F)cc1)C(=O)c1csnn1)NC1CCCC1	none
CCc1ccc2[nH]c(=O)c(C3C(C#N)=C(N)Oc4c3ccc3cccnc43)cc2c1 (centres undefined)	H9c2 protect 64
CCOC(=O)c1sc(N)c(C#N)c1COC(=O)CNC(=O)c1cc(OC)c(OC)c(OC)c1	HNF4A DNA FP 99
N#CC(C#N)=C1C=CC=CN1/C(=C\c1ccco1)C(=O)c1ccc(Cl)cc1	Granule exo inh 90, Myeloid diff MLP inconclusive
CC(C)(C)c1ccc(Cn2nnc3c(=O)[nH]c(C4CCCN(C(=O)c5cccs5)C4)nc32)cc1 (centres undefined)	none
CS(=O)(=O)Nc1ccc(-c2ccc(/C=C3\SC(N)=NC3=O)o2)cc1	HNF4A DNA FP 42
Cc1ccc(S(=O)(=O)N2CCN(c3ccc(C(F)(F)F)cc3[N+](=O)[O-])CC2)cc1	DSG3 Ab inh 67
CC(C)Cc1nc2oc3c(NCC4CCCO4)ncnc3c2c2c1CCC2 (centres undefined)	H9c2 protect 73
Cc1ccc(N2CC(NS(=O)(=O)c3cccs3)CC2=O)cc1 (centres undefined)	none
CCc1c(C)sc(NC(=O)Cn2nc(C)c([N+](=O)[O-])c2C)c1C(N)=O	none
Brc1ccc(-c2ccc(/C=N/Nc3nc(N4CCOCC4)nc(N4CCOCC4)n3)o2)cc1	H9c2 protect 94.9
COc1cc(NC(=O)c2ccc(N)nc2)cc(C(=O)Nc2cccc(C(F)(F)F)c2)c1	Myeloid diff MLP active!
COC(=O)c1ccc(C2NC(=S)N(c3ccccc3)C(C)=C2C(=O)Nc2ccccc2OC)cc1 (centres undefined)	DSG3 Ab inh -8.8
C/C(Cl)=C/Cn1c(N2CCCC2)nc2c1c(=O)n(C)c(=O)n2C	Myeloid diff MLP active
Cc1ccccc1CN1CCN(CC(=O)NCc2ccccc2)CC1	none
CCOc1ccc(CC(=O)Nc2c(C(=O)Nc3ccccc3)oc3ccccc23)cc1OCC	none (no result: DSG3 Ab inh)
CCOc1ccc(Br)cc1S(=O)(=O)Nc1cccc(S(=O)(=O)NC2=NCCC2)c1	none
CC1(Oc2cccc(F)c2)CCN(Cc2ccc(-c3ccccc3)o2)C1 (centres undefined)	none (no result: DSG3 Ab inh)
O=C(CNCc1cccc(Cl)c1)N1CCc2ccccc2C1	none
COc1ccc(CN(CC(=O)NCc2ccc(F)cc2)C(=O)CCC(=O)Nc2nccs2)cc1	none (no result: DSG3 Ab inh)
Cn1cc(Cl)c(C(=O)OCC(=O)Nc2ccc(S(N)(=O)=O)cc2)n1	none
Cc1cc(C(=O)N/N=C\c2cc(C(C)(C)C)ccc2O)n[nH]1	Myeloid diff MLP active, H9c2 protect 62
O=C(NCCc1cccc(Cl)c1)c1cccc(-n2cnnn2)c1	none
